Converted amounts (≈) assume the structure as drawn.
How the values were obtained:
Type in all cases: functional
Staphylococcus aureus = experiment: Antibacterial activity against Staphylococcus aureus
Summary of the method: (§1)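 Broth microdilution MIC in Mueller Hinton broth, 96-well plates. Strains from departmental collection, kept on nutrient agar slants at 37 °C, purity checked before testing. Starting inoculum 1–5 · 10³ cells/ml. Plates incubated 24 h at 37 °C in a moist chamber, then absorbance read at 492 nm. MIC taken as 90% growth inhibition relative to growth control.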

Escherichia coli = experiment: Antibacterial activity against Escherichia coli; summary of the method: as §1
Pseudomonas aeruginosa = experiment: Antibacterial activity against Pseudomonas aeruginosa; summary of the method: as §1
Enterococcus faecalis = experiment: Antibacterial activity against Streptococcus faecalis; summary of the method: as §1
Klebsiella pneumoniae = experiment: Antibacterial activity against Klebsiella pneumoniae; summary of the method: as §1

MIC (Staphylococcus aureus) [µg/mL] | MIC (Escherichia coli) [µg/mL] | MIC (Pseudomonas aeruginosa) [µg/mL] | MIC (Enterococcus faecalis) [µg/mL] | MIC (Klebsiella pneumoniae) [µg/mL] | Compound
> 50 | 50 (≈ 131 µM) | > 50 | 50 (≈ 131 µM) | > 50 | N=c1c(Cc2ccccc2Cl)c[nH]c(=O)n1-c1ccc(Cl)c(Cl)c1
50 (≈ 194 µM) | 25 (≈ 96.9 µM) | 50 (≈ 194 µM) | 50 (≈ 194 µM) | 50 (≈ 194 µM) | N=C1CCNC(=O)N1c1ccc(Cl)cc1Cl
> 50 | > 50 | > 50 | > 50 | 50 (≈ 131 µM) | N=c1c(Cc2ccccc2Cl)c[nH]c(=O)n1-c1ccc(Cl)cc1Cl
50 (≈ 170 µM) | 50 (≈ 170 µM) | 50 (≈ 170 µM) | 50 (≈ 170 µM) | 50 (≈ 170 µM) | N#C/C(=C/c1ccccc1)CNC(=S)Nc1ccccc1
> 50 | > 50 | > 50 | > 50 | > 50 | N=c1c(Cc2ccc(Cl)c(Cl)c2)c[nH]c(=O)n1-c1ccc(Cl)cc1
1.56 (≈ 3.33 µM) | 1.56 (≈ 3.33 µM) | 50 (≈ 107 µM) | 3.12 (≈ 6.66 µM) | 3.12 (≈ 6.66 µM) | COC(c1ccccc1)C1CN(Cc2ccccc2)C(=O)N(c2ccc(Cl)c(Cl)c2)C1=N (centres undefined)
> 50 | > 50 | > 50 | > 50 | > 50 | N#CC(CN(Cc1ccccc1)C(=O)Nc1ccc(Cl)c(Cl)c1)C(O)c1ccccc1 (centres undefined)
1.56 (≈ 4.31 µM) | 1.56 (≈ 4.31 µM) | 25 (≈ 69 µM) | 3.12 (≈ 8.61 µM) | 3.12 (≈ 8.61 µM) | N#C/C(=C/c1ccc(Cl)c(Cl)c1)CNC(=S)Nc1ccccc1
> 50 | > 50 | > 50 | > 50 | > 50 | N#C/C(=C/c1ccc(Cl)c(Cl)c1)CNC(=O)Nc1ccc(Cl)cc1
> 50 | 6.25 (≈ 15.1 µM) | > 50 | > 50 | > 50 | N#C/C(=C/c1ccc(Cl)c(Cl)c1)CNC(=O)Nc1ccc(Cl)cc1Cl
> 50 | > 50 | > 50 | > 50 | > 50 | N#CC(CNC(=O)Nc1ccc(Cl)cc1Cl)C(O)c1ccccc1 (centres undefined)
> 50 | > 50 | > 50 | > 50 | > 50 | N#C/C(=C/c1ccccc1Cl)CNC(=O)Nc1ccc(Cl)cc1
> 50 | > 50 | > 50 | > 50 | > 50 | N=c1c(Cc2ccccc2Cl)c[nH]c(=O)n1-c1ccc(Cl)cc1
50 (≈ 144 µM) | 50 (≈ 144 µM) | 50 (≈ 144 µM) | 25 (≈ 72.2 µM) | 50 (≈ 144 µM) | N=c1c(Cc2ccccc2)c[nH]c(=O)n1-c1ccc(Cl)cc1Cl
> 50 | > 50 | > 50 | > 50 | > 50 | N=c1c(Cc2cccs2)c[nH]c(=O)n1-c1ccc(Cl)cc1
1.56 (≈ 3.76 µM) | 0.78 (≈ 1.88 µM) | 50 (≈ 120 µM) | 1.56 (≈ 3.76 µM) | 1.56 (≈ 3.76 µM) | N#C/C(=C/c1ccc(Cl)c(Cl)c1)CNC(=O)Nc1ccc(Cl)c(Cl)c1
> 50 | 50 (≈ 142 µM) | > 50 | > 50 | > 50 | N=c1c(Cc2cccs2)c[nH]c(=O)n1-c1ccc(Cl)cc1Cl
> 50 | > 50 | > 50 | > 50 | > 50 | CCOc1ccc(NC(=O)N(Cc2ccccc2)CC(C#N)C(O)c2ccccc2Cl)cc1 (centres undefined)
> 50 | > 50 | > 50 | > 50 | > 50 | Cc1ccc(NC(=O)NC/C(C#N)=C\c2ccccc2Cl)cc1Cl

MIC (Staphylococcus aureus) [µg/mL] | MIC (Escherichia coli) [µg/mL] | MIC (Pseudomonas aeruginosa) [µg/mL] | MIC (Enterococcus faecalis) [µg/mL] | MIC (Klebsiella pneumoniae) [µg/mL] | Compound
50 (≈ 144 µM) | 50 (≈ 144 µM) | 50 (≈ 144 µM) | 50 (≈ 144 µM) | 50 (≈ 144 µM) | N=c1c(Cc2ccccc2)c[nH]c(=O)n1-c1ccc(Cl)c(Cl)c1
3.12 (≈ 6.66 µM) | 3.12 (≈ 6.66 µM) | 50 (≈ 107 µM) | 6.25 (≈ 13.3 µM) | 3.12 (≈ 6.66 µM) | COC(c1ccccc1)C(C#N)CN(Cc1ccccc1)C(=O)Nc1ccc(Cl)c(Cl)c1 (centres undefined)
> 50 | > 50 | > 50 | > 50 | > 50 | Nc1c(Cc2ccccc2)cnc(=S)n1-c1ccccc1
> 50 | > 50 | > 50 | > 50 | > 50 | N#C/C(=C/c1cccs1)CNC(=O)Nc1ccc(Cl)cc1
50 (≈ 139 µM) | 50 (≈ 139 µM) | 50 (≈ 139 µM) | 50 (≈ 139 µM) | > 50 | Cc1ccc(-n2c(=O)[nH]cc(Cc3ccccc3Cl)c2=N)cc1Cl
0.09 (≈ 0.258 µM) |  | 50 (≈ 143 µM) | 0.02 (≈ 0.0572 µM) | 0.01 (≈ 0.0286 µM) | CC1(C)S[C@@H]2[C@H](NC(=O)[C@H](N)c3ccccc3)C(=O)N2[C@H]1C(=O)O [AMPICILLIN]
> 50 | > 50 | > 50 | > 50 | > 50 | N#C/C(=C/c1ccccc1)CNC(=O)Nc1ccc(Cl)c(Cl)c1
> 50 | > 50 | > 50 | > 50 | > 50 | N#C/C(=C/c1ccccc1Cl)CNC(=S)Nc1ccccc1
25 (≈ 59.5 µM) | 12.5 (≈ 29.8 µM) | 50 (≈ 119 µM) | 50 (≈ 119 µM) | 50 (≈ 119 µM) | N#CC(CN(Cc1ccccc1)C(=O)Nc1ccc(Cl)cc1)C(O)c1ccccc1 (centres undefined)
> 50 | > 50 | > 50 | 25 (≈ 76.3 µM) | > 50 | Nc1c(Cc2ccccc2Cl)cnc(=S)n1-c1ccccc1
> 50 | 1.56 (≈ 4.1 µM) | > 50 | > 50 | > 50 | N#C/C(=C/c1ccccc1Cl)CNC(=O)Nc1ccc(Cl)c(Cl)c1
> 50 | > 50 | > 50 | 50 (≈ 127 µM) | 50 (≈ 127 µM) | Cc1ccc(-n2c(=O)[nH]cc(Cc3ccc(Cl)c(Cl)c3)c2=N)cc1Cl
> 50 | > 50 | > 50 | > 50 | > 50 | N#C/C(=C/c1cccs1)CNC(=O)Nc1ccc(Cl)cc1Cl
25 (≈ 60.2 µM) | 25 (≈ 60.2 µM) | 50 (≈ 120 µM) | 25 (≈ 60.2 µM) | 50 (≈ 120 µM) | N=c1c(Cc2ccc(Cl)c(Cl)c2)c[nH]c(=O)n1-c1ccc(Cl)c(Cl)c1
> 50 | > 50 | > 50 | > 50 | > 50 | N#C/C(=C/c1ccccc1Cl)CNC(=O)Nc1ccc(Cl)cc1Cl
3.12 (≈ 7.52 µM) | 3.12 (≈ 7.52 µM) | 25 (≈ 60.2 µM) | 3.12 (≈ 7.52 µM) | 3.12 (≈ 7.52 µM) | N=c1c(Cc2ccc(Cl)c(Cl)c2)c[nH]c(=O)n1-c1ccc(Cl)cc1Cl
> 50 | 50 (≈ 144 µM) | > 50 | > 50 | > 50 | N#C/C(=C/c1ccccc1)CNC(=O)Nc1ccc(Cl)cc1Cl
> 50 | > 50 | > 50 | > 50 | > 50 | Cc1ccc(NC(=O)NC/C(C#N)=C\c2ccc(Cl)c(Cl)c2)cc1Cl
> 50 | > 50 | > 50 | 25 (≈ 69 µM) | 50 (≈ 138 µM) | Nc1c(Cc2ccc(Cl)c(Cl)c2)cnc(=S)n1-c1ccccc1

Compound | MIC (Staphylococcus aureus) [µg/mL] | MIC (Escherichia coli) [µg/mL] | MIC (Pseudomonas aeruginosa) [µg/mL] | MIC (Enterococcus faecalis) [µg/mL] | MIC (Klebsiella pneumoniae) [µg/mL]
GENTAMICIN SULFATE | 6.25 | 0.02 | 25 | 0.78 | 0.78
CCn1cc(C(=O)O)c(=O)c2cc(F)c(N3CCNCC3)cc21 [NORFLOXACIN] | 0.3 (≈ 0.939 µM) | 0.36 (≈ 1.13 µM) | 0.78 (≈ 2.44 µM) | 0.78 (≈ 2.44 µM) | 0.36 (≈ 1.13 µM)

From ChEMBL document CHEMBL1137433, “Synthesis and antibacterial evaluation of ureides of Baylis-Hillman derivatives” (2006)
